Screening data (PubChem)
HGIII-sPLA2 inh: Inhibits HGIII-sPLA2 liposome hydrolysis, primary screen | hit rate 0.56% among 370,000 | QFRET BODIPY PC-A2 liposome hydrolysis, fluorescence | inhibition, % at 12.2 µM;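 active means inhibition above mean plus 3 SD of compounds lying within the high and low control bounds, cut at about 19% in these data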;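 further: 0% = median of test compound wells and 100% = no enzyme DMSO wells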
XiGFP reactiv: X-chromosome reactivation activator. XiGFP mouse fibroblasts, % GFP-positive cells imaging, 3 d; cells co-treated with 5-aza-dC sensitizer; scaled so ellipticine positive control = 100%. activation, % at 7.58 µM. hit rate 0.055% among 360,000. AID 743238;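 active means mean normalized replicate activation at least 10% and every replicate at or above 10%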;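 further: 0% = median of on-plate neutral control wells and 100% = ellipticine 6 µM median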
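System: SV40-immortalized XiGFP fibroblast cells, line 68-5-11 / Incubation: 3-day compound exposure, then 15 min fixation at room temperature / Compound: single concentration per compound, delivered by pin transfer / Buffer or medium: DMEM plus 5-aza-dC sensitizer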
SR-BI uptake up: SR-BI HDL lipid transfer activation; AID 504775; CHO ldlA[mSR-BI] cells, DiI-HDL uptake fluorescence, 3 h; 100 = double the neutral-control signal; hit rate 0.096% among 320,000; activation, % at 12.5 µM;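 active means mean replicate activation of at least 60% and every replicate at or above 60%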;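 further: 0% = median plate neutral-control signal and 100% = twice that signal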
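Test system: SR-BI-overexpressing, LDLR-lacking CHO cells; Medium: Ham's F12 with 0.5% BSA, HEPES 25 mM, pH 7.4; Schedule: 3 h, 37 °C; Technique: bottom-read fluorescence, 550/595 nm.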
ARNT TACC3 PPI: disruptors of human ARNT/TACC3 interaction; Q9Y6A5; AlphaScreen His-ARNT PAS-B/GST-TACC3 binding, luminescence; TACC3 fragment carries E629A point mutation; inhibition, % at 9.99 µM; hit rate 0.66% among 390,000; AID 623870;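 active means mean inhibition of replicates at least 50% and at least half of replicates each reaching 50%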;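 further: 0% = complete ARNT plus TACC3 wells and 100% = ARNT alone without TACC3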
SR-BI HDL uptake: mouse SR-BI HDL lipid transfer inhibition. AID 488896. inhibition, % at 12.5 µM. hit rate 0.96% among 320,000. ldlA[mSR-BI] CHO cells, DiI-HDL uptake fluorescence, 3 h. Q61009;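 active means mean replicate inhibition of at least 70% and a set share of replicates each scoring 70 or more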;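 further: 0% = median of neutral control wells and 100% = median of positive control wells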
NSD2 inh: blocks human histone methyltransferase NSD2. inhibition, % at 12.5 µM. NSD2 peptide methylation, AlphaScreen, 120 min. AID 743445. hit rate 0.54% among 310,000; in the data active means inhibition above about 50%
Active calls of the source: *; ! = repeats disagree. Shown are actives, neighbours in structure and some others; about 2% of the full set was active somewhere.

`CC(C)NC(=O)N(C)C[C@@H]1Oc2ccc(N(C)C)cc2CC(=O)N([C@H](C)CO)C[C@H]1C` gave XiGFP reactiv 0.3 and ARNT TACC3 PPI 47.6*.
For COc1ccc(NC(=O)NNC(=O)CCc2ccc(O)c(O)c2)cc1OC the results were HGIII-sPLA2 inh -0.7, XiGFP reactiv 0.0, SR-BI uptake up 19.8, ARNT TACC3 PPI -7.6, SR-BI HDL uptake -19.8 and NSD2 inh 3.5.
Screening O=C(COC(=O)c1ccc([N+](=O)[O-])s1)NNC(=O)c1ccccc1 returned SR-BI uptake up 15.1, ARNT TACC3 PPI 42.1* and SR-BI HDL uptake -15.1.
O=S(=O)(O)c1cc(O)c2ccc(Nc3ccccc3)cc2c1 was read as HGIII-sPLA2 inh -10.4, XiGFP reactiv 0.0, SR-BI uptake up 10.8, ARNT TACC3 PPI 12.3, SR-BI HDL uptake -10.8 and NSD2 inh 104.7*.
COc1ccccc1Nc1nc(-c2sc(NC(=O)c3ccco3)nc2C)cs1 was read as HGIII-sPLA2 inh -1.3, XiGFP reactiv 0.1, SR-BI uptake up -85.1, ARNT TACC3 PPI -3.9 and SR-BI HDL uptake 85.1*.
`Cc1cc(C)cc(NC(=S)NC2CC3CCCC(C2)N3C2CC2)c1` (centres undefined) gave HGIII-sPLA2 inh 12.3, XiGFP reactiv 0.3, SR-BI uptake up 3.8, ARNT TACC3 PPI 0.3, SR-BI HDL uptake -3.8 and NSD2 inh 3.6.
For COc1ccccc1N=Cc1c(C)[nH]n(-c2ccc(C)cc2C)c1=O the results were HGIII-sPLA2 inh -2.3, XiGFP reactiv 0.0, SR-BI uptake up -37.7, ARNT TACC3 PPI 12.3, SR-BI HDL uptake 37.7 and NSD2 inh 4.0.
Screening CN(C)/C=N/C1=C(C#N)C(c2ccc(Br)cc2)c2ccc3ccccc3c2O1 (centres undefined) returned HGIII-sPLA2 inh 0.2, XiGFP reactiv 0.2, SR-BI uptake up -11.3, ARNT TACC3 PPI -2.2, SR-BI HDL uptake 11.3 and NSD2 inh 2.4.
For COc1cc(NC(=O)c2ccc(C)cc2C)ccc1NC(=O)c1cccs1 the results were HGIII-sPLA2 inh -0.6, XiGFP reactiv 0.1, SR-BI uptake up -84.1, ARNT TACC3 PPI -2.0, SR-BI HDL uptake 84.1* and NSD2 inh -4.4.
`CC1CCN(CCNC(=O)CCS(=O)(=O)c2ccc(Br)cc2)CC1` gave HGIII-sPLA2 inh 1.9 and ARNT TACC3 PPI -0.5.
Screening COCC(=O)N(C)C[C@H]1Oc2cc(C#Cc3cccnc3)ccc2S(=O)(=O)N([C@H](C)CO)C[C@H]1C returned HGIII-sPLA2 inh -6.0, XiGFP reactiv -0.2 and ARNT TACC3 PPI active!.
Screening C=CCn1c(SCCN2C(=O)c3ccccc3C2=O)nc2scc(-c3ccc(F)cc3)c2c1=O returned HGIII-sPLA2 inh 4.9, XiGFP reactiv -0.1 and ARNT TACC3 PPI 55.5*.
For CCCCCn1c(N)c(-c2nc3ccccc3s2)c2c([N+](=O)[O-])nn(C)c(=O)c21 the results were SR-BI uptake up -83.9, SR-BI HDL uptake 83.9* and NSD2 inh 6.4.
Screening C/C(=N\NC(N)=S)C1C2C3CC4C5CC(C42)C1C53 (centres undefined) returned HGIII-sPLA2 inh 11.2, XiGFP reactiv 0.3, SR-BI uptake up -83.1, ARNT TACC3 PPI 15.3, SR-BI HDL uptake 83.1* and NSD2 inh -0.2.
Screening CN(C)c1ccc(/C=C/c2ccc3ccccc3n2)cc1 returned SR-BI uptake up -4.0, ARNT TACC3 PPI -12.0, SR-BI HDL uptake 4.0 and NSD2 inh -1.2.
O=C(Cc1cccnc1)N[C@@H]1CC[C@H](CCn2cc(-c3ccccc3F)nn2)O[C@H]1CO was read as XiGFP reactiv -0.4 and ARNT TACC3 PPI 2.9.
`CCOc1ccc(NC(=O)COC(=O)c2cc([N+](=O)[O-])ccc2N2CCOCC2)cc1` gave HGIII-sPLA2 inh -5.5, XiGFP reactiv 0.1, SR-BI uptake up -48.2, ARNT TACC3 PPI 12.5, SR-BI HDL uptake 48.2 and NSD2 inh 3.4.
For O=C(Nc1cccc(C(F)(F)F)c1)c1ccc2nc(-c3ccco3)c(-c3ccco3)nc2c1 the results were HGIII-sPLA2 inh 3.4, SR-BI uptake up -81.6, SR-BI HDL uptake 81.6* and NSD2 inh 4.8.
For C[C@@H]1CN([C@@H](C)CO)C(=O)c2cccc(NS(=O)(=O)c3ccc(F)cc3)c2O[C@H]1CN(C)Cc1ccncc1 the results were XiGFP reactiv 0.0 and ARNT TACC3 PPI -9.7.
O=C1C(Cl)=C(NCc2ccco2)C(=O)c2ccccc21 was read as HGIII-sPLA2 inh 13.6, XiGFP reactiv 0.5, SR-BI uptake up -1.7, ARNT TACC3 PPI 26.5, SR-BI HDL uptake 1.7 and NSD2 inh 71.3*.
`Cn1c(=O)cc(SCC(=O)N2CCCC2)c2ccc(Cl)cc21` gave HGIII-sPLA2 inh 8.8, SR-BI uptake up -26.1, ARNT TACC3 PPI 6.9, SR-BI HDL uptake 26.1 and NSD2 inh -0.9.
CCC(=O)N=c1n(C)c2ccccc2n1CCOc1ccccc1 was read as HGIII-sPLA2 inh 4.9, XiGFP reactiv 0.4, SR-BI uptake up 39.6, ARNT TACC3 PPI -6.8, SR-BI HDL uptake -39.6 and NSD2 inh -2.3.
`C[C@H](CO)N1C[C@H](C)[C@@H](CN(C)C(=O)Nc2ccc3c(c2)OCO3)Oc2ccc(NC(=O)CCN3CCOCC3)cc2C1=O` gave HGIII-sPLA2 inh 2.4, XiGFP reactiv -0.1, SR-BI uptake up -7.2, ARNT TACC3 PPI -6.7 and SR-BI HDL uptake 7.2.
For C/C(=N/Nc1ccc([N+](=O)[O-])cc1)c1c[nH]c2ccccc12 the results were HGIII-sPLA2 inh -8.8, XiGFP reactiv 3.8, SR-BI uptake up -126.7, ARNT TACC3 PPI -0.3, SR-BI HDL uptake 126.6* and NSD2 inh 2.3.
Screening O=C(NC(=S)NNC(=O)c1ccccc1[N+](=O)[O-])c1ccccc1 returned HGIII-sPLA2 inh 3.5, SR-BI uptake up -1.2, ARNT TACC3 PPI 27.0, SR-BI HDL uptake 1.2 and NSD2 inh -2.1.
For O=C(NC1CCCC1)N1CC(=O)N2[C@@H](CO)[C@@H](c3ccc(-c4cccnc4)cc3)[C@@H]2C1 the results were XiGFP reactiv 0.5.
CCOC(=O)Cn1c(CN2CCN(C(=O)c3ccco3)CC2)nc2c1c(=O)n(C)c(=O)n2C was read as HGIII-sPLA2 inh 3.8, XiGFP reactiv 0.2, SR-BI uptake up -4.9, ARNT TACC3 PPI 6.9, SR-BI HDL uptake 4.9 and NSD2 inh 10.2.
`Cc1ccccc1-c1ccc2c(c1)O[C@@H](CN(C)C(=O)Nc1ccccc1)[C@H](C)CN([C@@H](C)CO)S2(=O)=O` gave XiGFP reactiv -0.6 and ARNT TACC3 PPI -5.0.
COc1cc(/C=N/Nc2nc(Nc3ccccc3)nc(N3CCOCC3)n2)ccc1OC(=O)c1ccco1 was read as HGIII-sPLA2 inh 9.6, XiGFP reactiv -0.1, SR-BI uptake up -72.6, ARNT TACC3 PPI -3.0 and SR-BI HDL uptake 72.6*.
`O=C(Nc1nc2ccccc2[nH]1)c1ccc(Br)o1` gave HGIII-sPLA2 inh 34.6*, XiGFP reactiv -0.1, SR-BI uptake up 1.8, ARNT TACC3 PPI 0.3, SR-BI HDL uptake -1.8 and NSD2 inh -1.8.
